Activity calls are given as the source filed them. The calls are words filed in the database; no cut-off is given here.
Test system: Salmonella typhimurium
Experiment: Growth inhibition of Salmonella enterica serovar Typhimurium ATCC 14028 up to 1 mM
Type: functional, organism-based
Conditions: Salmonella enterica subsp. enterica serovar Typhimurium
How it was run: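 Aliquots (30 μL) of a 2 mL overnight culture were dosed with 0.1, 1.0, 2.0, 3.0, 6.0 or 15.0 μL of compound in DMSO. DMSO alone in LB served as the control.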

Row | Compound | Activity
1 | COc1cc(/C=C2\S/C(=N\c3ccccc3)N(c3ccc(CN)cc3)C2=O)cc(OC)c1O | inactive
2 | COc1cc(/C=C2\S/C(=N\c3ccccc3)N(c3ccc(CNC(=O)OC(C)(C)C)cc3)C2=O)cc(OC)c1O | inactive
3 | COc1cc(/C=C2\S/C(=N\c3ccccc3)N([C@@H](Cc3ccc(-c4ccccc4)cc3)C(=O)N[C@@H](CCCNC(=N)N)C(N)=O)C2=O)cc(OC)c1O | inactive
4 | COc1cc(/C=C2\S/C(=N\c3ccccc3)N([C@@H](CCCN)C(=O)N[C@@H](Cc3ccc(-c4ccccc4)cc3)C(N)=O)C2=O)cc(OC)c1O | inactive
5 | COc1cc(/C=C2\S/C(=N\c3ccccc3)N(c3ccccc3)C2=O)cc(OC)c1O | inactive

Test system: Salmonella enterica subsp. enterica serovar Typhimurium
Experiment: Inhibition of Salmonella enterica serovar Typhimurium type 3 secretion system-mediated SipA protein secretion at 1 uM by Western blotting
Conditions: not given

Row | Compound | Activity
6 | COc1cc(/C=C2\S/C(=N\c3ccccc3)N(CC(=O)O)C2=O)cc(OC)c1O | Active
7 | COc1cc(/C=C2\S/C(=N\c3ccccc3)N(CCCC(=O)OC(C)(C)C)C2=O)cc(OC)c1O | Active

Test system: not listed separately
Experiment: Inhibition of Salmonella enterica serovar Typhimurium type 3 secretion system-mediated SipA protein secretion by Western blotting
Parameters: species or system Salmonella enterica subsp. enterica serovar Typhimurium
Conditions: not given
How it was run: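 Bacteria were grown 18 h in LB broth and pelleted, and culture supernates were 0.2 μm-filtered. Proteins were precipitated with 10% TCA on ice for 30 min, centrifuged, acetone-washed and resolved by SDS-PAGE. Western blots were probed with polyclonal anti-SipA. IC50 was calculated from percent inhibition of secreted SipA using at least 3 inhibitor concentrations.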

Row | Compound | IC50
8 | COc1cc(/C=C2\S/C(=N\c3ccccc3)N(c3ccc(CN)cc3)C2=O)cc(OC)c1O | 52 µM
9 | COc1cc(/C=C2\S/C(=N\c3ccccc3)N(C(CCCNC(=N)N)C(=O)N3CSC[C@H]3C(N)=O)C2=O)cc(OC)c1O (stereo partly specified) | 65 µM
10 | COc1cc(/C=C2\S/C(=N\c3ccccc3)N(c3ccc(CNC(=O)OC(C)(C)C)cc3)C2=O)cc(OC)c1O | 45 µM
11 | COc1cc(/C=C2\S/C(=N\c3ccccc3)N(CC(=O)O)C2=O)cc(OC)c1O | 36 µM
12 | COc1cc(/C=C2\S/C(=N\c3ccccc3)N([C@@H](C)C(=O)N[C@@H](CCCNC(=N)N)C(N)=O)C2=O)cc(OC)c1O | 77 µM
13 | O=C1/C(=C/C2CCCCC2)S/C(=N\c2ccccc2)N1c1ccccc1 | 225 µM
14 | COc1cc(/C=C2\S/C(=N\c3ccccc3)N([C@@H](CCCNC(=N)N)C(=O)N[C@@H](Cc3ccc(-c4ccccc4)cc3)C(N)=O)C2=O)cc(OC)c1O | 50 µM
15 | COc1ccc(N2C(=O)/C(=C/C3CCCCC3)S/C2=N\c2ccccc2)cc1 | 278 µM
16 | COc1ccc(N2C(=O)/C(=C/c3cc(OC)c(O)c(OC)c3)S/C2=N\c2ccccc2)cc1 | 51 µM
17 | COc1cc(/C=C2\S/C(=N\c3ccccc3)N(CCCCCCN)C2=O)cc(OC)c1O | 54 µM
18 | CSc1ccc(/C=C2\S/C(=N\c3ccccc3)N(c3ccccc3)C2=O)cc1 | 26 µM
19 | COc1cc(/C=C2\S/C(=N\c3ccccc3)N([C@@H](C)C(=O)N[C@@H](CCCN)C(N)=O)C2=O)cc(OC)c1O | 16 µM
20 | O=C1/C(=C/c2ccncc2)S/C(=N\c2ccccc2)N1c1ccccc1 | 376 µM
21 | COc1ccc(/C=C2\S/C(=N\c3ccccc3)N(c3ccccc3)C2=O)cc1OC | 278 µM
22 | COc1cc(/C=C2\S/C(=N\c3ccccc3)N([C@H](C)C(=O)N[C@@H](CCCNC(=N)N)C(N)=O)C2=O)cc(OC)c1O | 38 µM
23 | COc1cc(/C=C2\S/C(=N\c3ccccc3)N(C(CCCNC(=N)N)C(=O)N3Cc4ccccc4C[C@H]3C(N)=O)C2=O)cc(OC)c1O (stereo partly specified) | 115 µM
24 | COc1ccc(N2C(=O)/C(=C/C(C)(C)C)S/C2=N\c2ccccc2)cc1 | 160 µM
25 | COc1cc(/C=C2\S/C(=N\c3ccccc3)N(C(CCCNC(=N)N)C(=O)N[C@@H](C)C(N)=O)C2=O)cc(OC)c1O (stereo partly specified) | 41 µM
26 | O=C1/C(=C/c2ccc(Cl)cc2)S/C(=N\c2ccccc2)N1c1ccccc1 | 322 µM
27 | COc1cc(/C=C2\S/C(=N\c3ccccc3)N(C(C)C(=O)N[C@@H](Cc3c[nH]c4ccccc34)C(N)=O)C2=O)cc(OC)c1O (stereo in doubt; 44b) | 29 µM

Row | Compound | IC50
28 | COc1cc(/C=C2\S/C(=N\c3ccccc3)N([C@@H](CCCN)C(=O)N[C@@H](C)C(N)=O)C2=O)cc(OC)c1O | 32 µM
29 | COc1cc(/C=C2\S/C(=N\c3ccccc3)N([C@@H](Cc3ccc(-c4ccccc4)cc3)C(=O)N[C@@H](CCCNC(=N)N)C(N)=O)C2=O)cc(OC)c1O | 3 µM
30 | COc1cc(/C=C2\S/C(=N\c3ccccc3)N([C@@H](CCCN)C(=O)N[C@@H](Cc3ccc(-c4ccccc4)cc3)C(N)=O)C2=O)cc(OC)c1O | 13 µM
31 | CC(C)(C)/C=C1\S/C(=N\c2ccccc2)N(c2ccccc2)C1=O | 244 µM
32 | COc1cc(/C=C2\S/C(=N\c3ccccc3)N(C(CCCN)C(=O)N[C@H](CC3CNc4ccccc43)C(N)=O)C2=O)cc(OC)c1O (mixture of isomers) | 52 µM
33 | COc1cc(/C=C2\S/C(=N\c3ccccc3)N(CCCC(=O)OC(C)(C)C)C2=O)cc(OC)c1O | 4 µM
34 | COc1cc(/C=C2\S/C(=N\c3ccccc3)N([C@H](Cc3ccc(-c4ccccc4)cc3)C(=O)N[C@@H](CCCNC(=N)N)C(N)=O)C2=O)cc(OC)c1O | 8 µM
35 | COc1ccc(/N=C2\S/C(=C\c3ccncc3)C(=O)N2c2ccccc2)cc1 | 137 µM
36 | COc1cc(/C=C2\S/C(=N\c3ccccc3)N([C@@H](CCC(=O)O)C(=O)N[C@@H](Cc3ccc(-c4ccccc4)cc3)C(N)=O)C2=O)cc(OC)c1O | 50 µM
37 | COc1cc(/C=C2\S/C(=N\c3ccc(CN)cc3)N(c3ccccc3)C2=O)cc(OC)c1O | 101 µM
38 | COc1cc(/C=C2\S/C(=N\c3ccccc3)N([C@H](C)C(=O)N[C@@H](CCCN)C(N)=O)C2=O)cc(OC)c1O | 9 µM
39 | COc1cc(/C=C2\S/C(=N\c3ccccc3)N(CCCC(=O)O)C2=O)cc(OC)c1O | 66 µM
40 | COc1cc(/C=C2\S/C(=N\c3ccccc3)N([C@@H](C)C(=O)N[C@@H](Cc3ccc(O)cc3)C(N)=O)C2=O)cc(OC)c1O | 112 µM
41 | COc1cc(/C=C2\S/C(=N\c3ccccc3)N(c3ccccc3)C2=O)cc(OC)c1O | 83 µM
42 | COc1cc(/C=C2\S/C(=N\c3ccccc3)N([C@@H](C)C(=O)N[C@@H](C)C(N)=O)C2=O)cc(OC)c1O | 62 µM
43 | COc1cc(/C=C2\S/C(=N\c3ccccc3)N(C(CCCN)C(=O)N[C@@H](CC3CNc4ccccc43)C(N)=O)C2=O)cc(OC)c1O (mixture of isomers) | 56 µM
44 | COc1cc(/C=C2\S/C(=N\c3ccccc3)N(C(C)C(=O)N[C@@H](Cc3c[nH]c4ccccc34)C(N)=O)C2=O)cc(OC)c1O (stereo in doubt; 44a) | 30 µM
45 | COc1cc(/C=C2\S/C(=N\c3ccccc3)N(C(C(=O)N[C@@H](Cc3ccc(O)cc3)C(N)=O)C(C)C)C2=O)cc(OC)c1O (stereo partly specified) | 52 µM
46 | COc1cc(/C=C2\S/C(=N\c3ccccc3)N(C(Cc3ccc(-c4ccccc4)cc3)C(=O)N[C@@H](CCCN)C(N)=O)C2=O)cc(OC)c1O (single isomer, unassigned) | 55 µM

— ChEMBL document CHEMBL1152276, “Substituted 2-imino-5-arylidenethiazolidin-4-one inhibitors of bacterial type III secretion” (J Med Chem, 2008)
